The text below walks through data of ChEMBL document CHEMBL3120104, “Discovery of the first C-nucleoside HCV polymerase inhibitor (GS-6620) with demonstrated antiviral response in HCV infected patients” (J Med Chem, 2014).

≈ marks a conversion by molar mass, not a printed value.

Series [1] in a line: Oral bioavailability in golden syrian hamster at 5 mg/kg. The format is ADME, organism-based, Mesocricetus auratus. To be noted: in vivo.
In series [2] the test system is Syrian golden hamster. Put plainly: Cmax in golden syrian hamster assessed as liver triphosphate level at 5 mg/kg, po by LC/MS/MS analysis. Also on record: dose 5 mg/kg, route oral. Conditions: in vivo; call rule not given here. The format is ADME, organism-based, Mesocricetus auratus. In short, it runs like this:
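Groups of 12 Golden Syrian hamsters were dosed orally at 5 mg-equiv/kg. Vehicle was EtOH/PEG400/water buffered with 50 mM pH 4 citrate at 2.5 mg-equiv/mL. Liver was homogenized in four volumes of ice-cold 0.1% KOH/67 mM EDTA in 70% MeOH containing 0.25 μM Cl-ATP, then centrifuged, dried and reconstituted in 1 mM ammonium phosphate pH 7.0. Triphosphate was measured by LC/MS/MS, with endogenous ATP checked for sample stability.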

Series [3] has as its system Syrian golden hamster. Put plainly: Cmax in golden syrian hamster assessed as liver triphosphate level at 1 mg/kg, iv by LC/MS/MS analysis. Also on record: dose 1 mg/kg, route intravenous. Conditions: in vivo. The class given is ADME, organism-based, Mesocricetus auratus. In short, it runs like this:
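Golden Syrian hamsters in groups of 12, dosed iv at 1 mg-equiv/kg in EtOH/PEG400/water adjusted to pH 4 with HCl (0.5 mg-equiv/mL). Liver homogenised in ice-cold 70% MeOH with 0.1% KOH, 67 mM EDTA and 0.25 μM Cl-ATP internal standard, then centrifuged, dried and reconstituted. Triphosphate measured by LC/MS/MS; endogenous ATP checked for sample stability.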

Series [4] can be described thus: Metabolic stability in human liver S9 fraction assessed as extraction at 2 uM after 90 mins by LC/MS/MS analysis. The format is ADME, subcellular. To be noted: read-out: Stability. The essentials:
(§1)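 Compound at 2 μM was incubated with human intestinal or hepatic S9 fraction plus NADPH and UDPGA for 90 min at 37 °C. Time-point samples were quenched in aqueous acetonitrile/methanol with internal standard and analysed by LC/MS/MS. Half-life came from an exponential first-order fit, and hepatic extraction was predicted from half-life using the well-stirred model.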

The nature of series [5]: Half life in human intestinal S9 fraction at 2 uM by LC/MS/MS analysis. The class given is ADME, Intestine. In short, it runs like this:
as §1

Series [6] can be described thus: Permeability across basolateral to apical side in human Caco2 cells at 10 uM after 1 to 2 hrs by LC/MS/MS analysis. To be noted: Caco-2, read-out: permeability. The format is ADME, cell-based. In short, it runs like this:
(§2)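 Caco-2 monolayers were grown at least 21 days, and membrane integrity was checked by TEER after buffer equilibration. Test compound was dosed at 10 μM on the apical or basolateral side, in duplicate wells. Receiver samples at 1 and 2 h were precipitated with acetonitrile plus internal standard and run by LC/MS/MS.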

Series [7] in a line: Permeability across apical to basolateral side in human Caco2 cells at 10 uM after 1 to 2 hrs by LC/MS/MS analysis. The class given is ADME, cell-based. Conditions: Caco-2, read-out: permeability. The essentials: as §2
Background: Caco-2 cells form a polarised layer with tight junctions and transporters.

Series [8] in a line: Aqueous solubility of the compound in phosphate buffer at pH 7 by reverse-phase UPLC-UV method. The format is physicochemical. The essentials:
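Excess solid was suspended in pH 7 phosphate buffer at ambient temperature, sonicated, then stirred for at least 2 h. After centrifugation, the supernatant was quantified by reverse-phase UPLC-UV.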

A short description of series [9]: Lipophilicity, log D of the compound by HPLC/UV method. The format is physicochemical. In short, it runs like this: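 A 10 mM DMSO stock was diluted 1:100 into 1:1 acetonitrile/water, shaken 30 min, and analysed by HPLC/UV on a C18 column with 20 mM ammonium acetate/acetonitrile mobile phase.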
A short description of series [10]: Cytotoxicity against human HuH7 cells after 3 days by fluorescence assay. To be noted: Huh-7 cells. The class given is cell-based. The essentials:
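Huh-7 HCV replicon cells were seeded at 2000 cells/well in medium without Geneticin. Compounds were added as ten-point 1:3 DMSO dilutions in quadruplicate (final DMSO 0.44%), with […] as the 100% cytotoxicity control. After 3 days at 37 °C, cells were washed and given 400 nM calcein AM for 30 min at RT, and fluorescence read at ex 490/em 520 nm. Signal was normalized to DMSO and puromycin wells, and CC50 taken from a four-parameter Hill fit.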

Series [11] has as its system Hepatitis C virus. Put plainly: Antiviral activity against HCV genotype 1b infected in human HuH7 cells assessed as inhibition of viral replication after 3 days by luminescence assay. To be noted: Huh-7, 72 h. The format is functional, organism-based, Hepacivirus hominis. The essentials: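 Multiplex replicon assay carrying a renilla luciferase reporter, with stable GT1b, 1a and 2a replicons and chimeric 2b, 3a, 4a, 5a and 6a replicons. 2000 replicon cells/well in medium without Geneticin. Ten-step 1:3 serial dilutions, four replicates, 0.44% DMSO final. Incubated 3 days at 37 °C, 5% CO₂. Luminescence normalised to DMSO wells and to protease-inhibitor (ITMN-191) wells. EC50 from a four-parameter Hill fit.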

The nature of series [12]: Metabolic stability in serum (unknown origin). The class given is ADME.
Series [13] is described as follows: Oral absorption in beagle dog at 5 mg/kg, po by LC/MS/MS analysis. To be noted: in vivo. On the set-up: dose 5 mg/kg, route oral. The class given is ADME, organism-based, Canis lupus familiaris. In short, it runs like this:
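Naive male beagle dogs were dosed once, orally at 5 mg/kg in EtOH/PEG 400/50 mM citrate buffer pH 4 (5/40/55), or intravenously at 0.5 mg/kg for reference. Plasma was sampled over 24 h and processed by acetonitrile precipitation. Bioavailability %F = AUC_po × Dose_iv / (AUC_iv × Dose_po).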

Series [14] can be described thus: AUC (0 to infinity) in jagular vein cannulated beagle dog at 0.5 mg/kg, iv by LC/MS/MS analysis. The format is ADME, organism-based, Canis lupus familiaris. On the set-up: time infinity, dose 0.5 mg/kg, route intravenous. Conditions: plasma. The essentials:
(§3)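 Naive male beagle dogs got a single intravenous infusion of 0.5 mg/kg in EtOH/PEG 400/water 5/20/75, adjusted to pH 4 with HCl. EDTA-K3 blood was collected over 24 h and plasma isolated. Plasma was precipitated with acetonitrile to a final 60%, filtered, dried, reconstituted in 20% acetonitrile and analysed.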

Series [15] is described as follows: AUC (0 to infinity) in portal vein cannulated beagle dog at 0.5 mg/kg, iv by LC/MS/MS analysis. The format is ADME, organism-based, Canis lupus familiaris. On the set-up: time infinity, dose 0.5 mg/kg, route intravenous. To be noted: plasma. The essentials: as §3
Series [16] deals with Hepatitis C virus. The series can be described thus: Selectivity ratio of EC50 for HCV harboring NS5B RNA dependent RNA polymerase S282T mutant to EC50 for wild-type HCV. The class given is functional, Hepacivirus hominis.
The test system of another series is Hepatocyte. Put plainly: Prodrug coversion in human hepatocytes assessed as triphosphate formation assesed per million cells at 10 uM incubated for 1 hr followed by compound washout by liquid chromatography coupled with mass spectrometry. The format is ADME, cell-based. Also on record: dose 10 uM. The essentials:
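Confluent primary human hepatocytes (0.88 × 10⁶ cells/well, Williams E medium) were exposed to 10 μM compound for 1 h, then to drug-free medium for 23 h. Cells were collected during and after exposure and extracted. Triphosphate was quantified by LC/MS/MS and expressed per million cells.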

The bioavailability is dose-corrected exposure relative to a reference, in per cent. The low end stands for poor availability, the high end for good availability. For orientation: Cmax means the highest concentration seen after dosing. As usually defined, the half-life is the time in which the quantity being followed falls by half. Higher therefore signals slow decline. As a reminder, the solubility is how much of the substance goes into solution per volume. High values mean much dissolved substance, low ones little dissolved substance. Broadly, the logD is lipophilicity at a set pH, counting ionised and neutral species. Low values mean lower lipophilicity, high ones higher lipophilicity. Broadly, the CC50 is the concentration at which the toxic effect on the cells reaches its halfway point. The low end stands for harm at low concentration, the high end for better tolerance by the cells. Usually EC50 stands for the concentration needed to bring the measured effect to its halfway point. Turning to `CCOC(=O)[C@H](C)NP(=O)(OC[C@H]1O[C@@](C#N)(c2ccc3c(N)ncnn23)[C@](C)(O)[C@@H]1O)Oc1ccccc1` (some centres undefined), in [1], the bioavailability stood at 2.5%. The Cmax is 570 nM in the series on Syrian golden hamster [2] and 4480 nM with Syrian golden hamster [3]. In addition, the hepatic extraction ratio at 1.5 h, 2 µM in series [4] came to 0.89. In series [5], the half-life at 2 µM stood at 1.15 h. The Papp B→A at 10 µM in series [6] turned out to be 2.98 ×10⁻⁶ cm/s. Further, the Papp A→B at 10 µM in series [7] worked out at 0.17 ×10⁻⁶ cm/s. The same compound yielded a solubility in series [8] of 108 µg/mL (≈ 193 µM). The same compound returned a pH-dependent lipophilicity (logD) in series [9] of 1.6. In addition, the CC50 at 72 h in series [10] is over 89000 nM. In addition, the EC50 in the series with Hepatitis C virus [11] was 1450 nM.

As for `C#C[C@@]1(c2ccc3c(N)ncnn23)O[C@H](CO)[C@@H](O)[C@@]1(C)O`, the EC50 in the series with Hepatitis C virus [11] is over 89000 nM.

As a reminder, the AUC(0-inf) is the area under the concentration-time curve extrapolated to infinity. Low values mean low exposure, high ones high exposure. Regarding `CC[C@@H](C)OC(=O)[C@H](C)NP(=O)(OC[C@H]1O[C@@](C#N)(c2ccc3c(N)ncnn23)[C@](C)(O)[C@@H]1O)Oc1ccccc1` (some centres undefined), the Stability result in [12] is recorded as “Stable”. This compound gave a Fa in [13] of 8.1%. In addition, the AUC(0-inf) in [14] turned out to be 0.14 µM·h; in series [15], 0.46 µM·h. In the series on Syrian golden hamster [2], the peak concentration (Cmax) turned out to be 1870 nM. For the same compound, the hepatic extraction ratio at 1.5 h, 2 µM in [4] is 0.94. In addition, in [5], the half-life at 2 µM came to 7.68 h. Besides, in [6], the Papp B→A at 10 µM turned out to be 37.5 ×10⁻⁶ cm/s. In addition, in series [7], the Papp A→B at 10 µM is 0.75 ×10⁻⁶ cm/s. For the same compound, in [8], the concentration in solution (solubility) was 151 µg/mL (≈ 257 µM). In series [9], this compound displayed a logD of 1.9. Besides, in series [10], the CC50 at 72 h was over 89000 nM. The EC50 in the series on Hepatitis C virus [11] was 980 nM.

Regarding `C[C@H](NP(=O)(OC[C@H]1O[C@@](C#N)(c2ccc3c(N)ncnn23)[C@](C)(O)[C@@H]1O)Oc1ccccc1)C(=O)OCc1ccccc1` (some centres undefined), the Cmax in the series on Syrian golden hamster [2] is 860 nM. In addition, the hepatic extraction ratio at 1.5 h, 2 µM in series [4] was 0.93. The same compound came in with a half-life at 2 µM in series [5] of 2.15 h. In series [6], the Papp B→A at 10 µM worked out at 25.3 ×10⁻⁶ cm/s. Moreover, the Papp A→B at 10 µM in series [7] turned out to be 3.35 ×10⁻⁶ cm/s. In [8], the concentration in solution (solubility) was 0.05 µg/mL (≈ 0.0803 µM). In addition, the pH-dependent lipophilicity (logD) in series [9] is 2.2. It took 63000 nM to reach half-maximal cytotoxicity in series [10] (CC50 at 72 h). The EC50 in the series on Hepatitis C virus [11] came out at 330 nM.

Take `C[C@@]1(O)[C@H](O)[C@@H](CO)O[C@H]1n1ccc2c(N)ncnc21` [BETA-2'-C-METHYL-7-DEAZA-ADENOSINE]: the “Ratio EC50” value in the series with Hepatitis C virus [16] is listed as over 95.

`CC[C@H](C)OC(=O)[C@H](C)NP(=O)(OC[C@H]1O[C@@](C#N)(c2ccc3c(N)ncnn23)[C@](C)(O)[C@@H]1O)Oc1ccccc1` (some centres undefined): the Stability result in [12] was “Stable”. This compound displayed a Fa in [13] of 16%. The AUC(0-inf) in series [14] was found to be 0.12 µM·h; in series [15] it was 0.8 µM·h. Moreover, in the series with Syrian golden hamster [2], the Cmax was found to be 1270 nM. The Drug metabolism entry in the series on Hepatocyte is “Active”. In addition, the hepatic extraction ratio at 1.5 h, 2 µM in series [4] is 0.93. For the same compound, the half-life at 2 µM in [5] is 9.87 h. For the same compound, the Papp B→A at 10 µM in [6] amounted to 17.9 ×10⁻⁶ cm/s. Besides, in series [7], the Papp A→B at 10 µM was 1.47 ×10⁻⁶ cm/s. In [8], this compound returned a solubility of 200 µg/mL (≈ 340 µM). Moreover, in series [9], the logD came out at 2.1. The CC50 at 72 h in series [10] was over 89000 nM. In addition, the EC50 in the series with Hepatitis C virus [11] amounted to 230 nM.
